In the library only some 1.3% were active in any assay of this set; here they are far more common.
RAD52 inh: RAD52 DNA annealing inhibitors, primary screen, biochemical, FRET, single point, set 2; DNA repair protein RAD52 homolog (Homo sapiens), P43351; recombinant RAD52 DNA annealing, FRET fluorescence; inhibition, % at 18.7 µM; 360,000 tested, 0.46% active; AID 651710, 2012;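 active = every replicate showing at least 50% inhibition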
CASP6 VEID inh: human caspase-6 inhibitors, primary screen, biochemical, VEID-R110 fluorescence, single point, set 2; P55212; purified caspase-6, Z-VEID-R110 cleavage fluorescence; inhibition, % at 12.5 µM; 350,000 tested, 0.53% active; AID 686996, 2013;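 active = mean inhibition across replicates at least about 35%, with every replicate also reaching that limit, limit read from the data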;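 also: 0% = median of neutral control wells and 100% = no fluorescence left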
RAD54 branch: inhibitors of human RAD54 branch migration, primary screen, biochemical, fluorescence, single point; DNA repair and recombination protein RAD54-like (Homo sapiens), Q92698; RAD54 Holliday junction branch migration, FAM/BHQ fluorescence; inhibition, % at 10.4 µM; 360,000 tested, 0.14% active; AID 602329, 2012;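 active = mean normalized replicate activity at least 40 and at least half of replicates scoring 40 or more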;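 also: 0% = median of neutral control wells and 100% = median of positive control wells; inhibitors cause a drop in the FAM fluorescence signal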
XiGFP reactiv: activators of inactive X chromosome reactivation, primary screen, imaging, XiGFP fibroblasts, GFP high-content imaging, set 2; XiGFP mouse fibroblasts, % GFP-positive cells imaging, 3 d; cells co-treated with 5-aza-dC sensitizer; scaled so ellipticine positive control = 100%; activation, % at 7.58 µM; 360,000 tested, 0.055% active; AID 743238, 2013;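 active = mean normalized replicate activation at least 10% and every replicate at or above 10%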;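 also: 0% = median of on-plate neutral control wells and 100% = ellipticine 6 µM median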
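System: SV40-immortalized XiGFP fibroblast cells, line 68-5-11 / Incubation: 3-day compound exposure, then 15 min fixation at room temperature / Compound: single concentration per compound, delivered by pin transfer / Buffer or medium: DMEM plus 5-aza-dC sensitizer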
S100A4 inh HTS: inhibitors of S100A4-myosin IIA peptide binding, primary screen, biochemical, fluorescence polarization, TAMRA-MyoIIA peptide. Protein S100-A4 (Homo sapiens), P26447. inhibition, % at 10.7 µM. 360,000 tested, 0.14% active. AID 652163, 2013;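 active = mean inhibition of at least 70% across replicates, with every replicate also reaching that level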
Target sequence (P26447 whole entry, looked up): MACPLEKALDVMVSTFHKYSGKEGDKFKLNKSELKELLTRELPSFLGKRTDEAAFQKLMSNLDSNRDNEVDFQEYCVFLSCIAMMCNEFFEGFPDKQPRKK
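Test system – S100A4 monomer (human) · Compound – single-point compound testing · Schedule – 5 min incubation before reading · Probe or stimulus – TAMRA-labelled myosin IIA heavy-chain peptide probe, 5 nM · Benchmarks – neutral control DMSO, positive control TFP · Medium – Calcium-containing HEPES buffer, pH 7.2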
MLL AF4-AF9 inh: inhibitors of AF4 peptide binding to AF9, primary screen, biochemical, AlphaScreen, biotin-AF4 peptide, FLAG-AF9, single point; Protein AF-9 (Homo sapiens), P42568; inhibition, % at 10 µM; 350,000 tested, 0.47% active; AID 651704, 2012;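 active = every replicate reaching a set inhibition limit, whatever the replicate mean, cut at about 25% in these data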;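 also: 0% = plate neutral control median and 100% = total signal loss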
Target sequence (P42568 whole entry, looked up): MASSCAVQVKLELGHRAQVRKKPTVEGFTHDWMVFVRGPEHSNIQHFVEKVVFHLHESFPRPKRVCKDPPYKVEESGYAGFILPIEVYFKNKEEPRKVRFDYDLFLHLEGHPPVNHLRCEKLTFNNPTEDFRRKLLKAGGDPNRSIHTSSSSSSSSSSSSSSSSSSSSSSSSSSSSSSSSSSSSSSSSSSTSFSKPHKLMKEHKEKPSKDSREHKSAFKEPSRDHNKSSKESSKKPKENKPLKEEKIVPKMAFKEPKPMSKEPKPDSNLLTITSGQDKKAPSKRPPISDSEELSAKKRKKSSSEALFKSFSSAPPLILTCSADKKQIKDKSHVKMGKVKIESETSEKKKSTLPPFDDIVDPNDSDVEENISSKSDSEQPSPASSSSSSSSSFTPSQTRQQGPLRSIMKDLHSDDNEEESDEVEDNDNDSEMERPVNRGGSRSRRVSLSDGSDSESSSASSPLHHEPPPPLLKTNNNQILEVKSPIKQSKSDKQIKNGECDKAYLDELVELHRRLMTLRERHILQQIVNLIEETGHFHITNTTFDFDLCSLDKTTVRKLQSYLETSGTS
Active calls of the source: *; ! = not confirmed by another sample.

Results for CCOC(=O)C1=C(COC(=O)c2ccco2)NC(=O)NC1CC (stereo not given) ?
RAD52 inh: -16; CASP6 VEID inh: 2; RAD54 branch: 2; XiGFP reactiv: 0; S100A4 inh HTS: 9; MLL AF4-AF9 inh: 29*

What do the screens show for `O=C1CCc2cc(S(=O)(=O)N3CCCCC3)cc3c2N1CCC3`?
RAD52 inh: 3; CASP6 VEID inh: 1; XiGFP reactiv: 0; S100A4 inh HTS: 73*; MLL AF4-AF9 inh: -4

Results for CCN(CC)CCNC(=S)Nc1ccc2nc(N3CCOCC3)cc(C)c2c1 ?
RAD52 inh: 22; CASP6 VEID inh: -12; RAD54 branch: 2; XiGFP reactiv: 0; S100A4 inh HTS: -5; MLL AF4-AF9 inh: 7

Results for C[C@H]1CN([C@@H](C)CO)S(=O)(=O)c2ccc(C#Cc3ccc(F)cc3)cc2O[C@H]1CN(C)C(=O)CN(C)C ?
RAD52 inh: 71*; CASP6 VEID inh: 0; RAD54 branch: 4; XiGFP reactiv: -1; S100A4 inh HTS: 2; MLL AF4-AF9 inh: 19

Results for Cc1ccccc1S(=O)(=O)N1CCCCN2[C@H](C1)[C@@H](c1ccc(C#CCN(C)C)cc1)[C@@H]2CO ?
RAD52 inh: 60*; CASP6 VEID inh: 2; RAD54 branch: -5; XiGFP reactiv: 0; S100A4 inh HTS: -19; MLL AF4-AF9 inh: -4

How did Cc1ccccc1-c1ccc([C@@H]2[C@@H](CO)N3CCCCN(S(=O)(=O)Cc4ccccc4)C[C@H]23)cc1 do in these assays?
RAD52 inh: 63*; CASP6 VEID inh: -4; RAD54 branch: 3; XiGFP reactiv: 0; S100A4 inh HTS: -16; MLL AF4-AF9 inh: 6

How did C[C@H](CO)N1C[C@H](C)[C@@H](CN(C)C)Oc2ccc(NC(=O)Cc3ccccc3)cc2C1=O do in these assays?
RAD52 inh: -7; CASP6 VEID inh: -1; RAD54 branch: -8; XiGFP reactiv: 0; S100A4 inh HTS: -15; MLL AF4-AF9 inh: -1

What do the screens show for `O=C(C[C@H]1CC[C@H]2[C@@H](COC[C@@H](O)CN2S(=O)(=O)c2ccccc2)O1)Nc1ccccc1`?
RAD52 inh: -1; CASP6 VEID inh: 1; RAD54 branch: -1; XiGFP reactiv: 0; S100A4 inh HTS: 20; MLL AF4-AF9 inh: 0

Results for CN(C)Cc1cn(CC[C@@H]2CC[C@H](NC(=O)Nc3ccccc3F)[C@H](CO)O2)nn1 ?
RAD52 inh: 2; CASP6 VEID inh: 2; RAD54 branch: -1; XiGFP reactiv: 0; S100A4 inh HTS: 17; MLL AF4-AF9 inh: -2

How did Cc1ccc(C(=O)N/C(=C\c2ccc(-c3ccc(Br)cc3)o2)C(=O)NCCCN(C)C)cc1 do in these assays?
RAD52 inh: -44; CASP6 VEID inh: -23; XiGFP reactiv: 3; S100A4 inh HTS: -1; MLL AF4-AF9 inh: 25*

What do the screens show for `C[C@H]1CN([C@@H](C)CO)S(=O)(=O)c2ccc(C#CC3CC3)cc2O[C@H]1CN(C)Cc1ccc(F)cc1`?
RAD52 inh: -14; CASP6 VEID inh: 1; RAD54 branch: 5; XiGFP reactiv: -1; S100A4 inh HTS: 3; MLL AF4-AF9 inh: 4

How did CC1CN(c2ccc([N+](=O)[O-])c(NCCOc3ccc(Cl)cc3)c2)CC(C)N1 (stereo not given) do in these assays?
RAD52 inh: 31; CASP6 VEID inh: 1; RAD54 branch: 15; XiGFP reactiv: 0; S100A4 inh HTS: -6; MLL AF4-AF9 inh: 21

Results for COc1cccc2c(N/N=C/c3ccccc3)cc(C)nc12 ?
RAD52 inh: 1; CASP6 VEID inh: -2; RAD54 branch: 3; XiGFP reactiv: 0; S100A4 inh HTS: -2; MLL AF4-AF9 inh: 5

How did Cc1cc(SCc2ccccc2)nc(=O)[nH]1 do in these assays?
RAD54 branch: 2

Results for CCC1CCc2sc(C(=O)OCC(=O)N(CCOC)c3c(N)n(Cc4ccccc4)c(=O)[nH]c3=O)cc2C1 (stereo not given) ?
RAD52 inh: -19; CASP6 VEID inh: -1; RAD54 branch: -5; XiGFP reactiv: 0; S100A4 inh HTS: -4; MLL AF4-AF9 inh: 0

How did Cc1noc(C)c1NC(=O)N(C)C[C@@H]1Oc2cc(C#CCC3CCCC3)ccc2S(=O)(=O)N([C@H](C)CO)C[C@@H]1C do in these assays?
RAD52 inh: 99*; CASP6 VEID inh: 3; RAD54 branch: -4; XiGFP reactiv: 0; S100A4 inh HTS: 9; MLL AF4-AF9 inh: 20

How did O=C(Cc1ccccc1)N[C@@H]1CC[C@@H](CC(=O)N2CCOCC2)O[C@H]1CO do in these assays?
RAD52 inh: 2; CASP6 VEID inh: -1; RAD54 branch: -4; XiGFP reactiv: 0; S100A4 inh HTS: 8; MLL AF4-AF9 inh: -13

Results for CC(C)NC(=O)Nc1ccc2c(c1)C(=O)N([C@H](C)CO)C[C@@H](C)[C@H](CN(C)S(=O)(=O)c1ccccc1)OCCCC[C@@H](C)O2 ?
RAD52 inh: 2; CASP6 VEID inh: 1; RAD54 branch: -6; XiGFP reactiv: 0; S100A4 inh HTS: 121*; MLL AF4-AF9 inh: 1

What do the screens show for `Cc1ncc(CN2CCCC(C(=O)Nc3ccc(-c4cscn4)cc3)C2)cn1` (stereo not given)?
RAD52 inh: -12; CASP6 VEID inh: 1; RAD54 branch: 3; XiGFP reactiv: 0; S100A4 inh HTS: -2; MLL AF4-AF9 inh: 0

What do the screens show for `O=C(NC1CCCC1)N[C@@H]1CC[C@H](CC(=O)N2CCOCC2)O[C@H]1CO`?
RAD52 inh: 3; CASP6 VEID inh: 0; RAD54 branch: -3; XiGFP reactiv: 0; S100A4 inh HTS: 1; MLL AF4-AF9 inh: 2

How did CCCC#Cc1ccc2c(c1)O[C@H](CN(C)C(=O)C1CCC1)[C@H](C)CN([C@H](C)CO)S2(=O)=O do in these assays?
RAD52 inh: 3; CASP6 VEID inh: -1; RAD54 branch: 2; XiGFP reactiv: 0; S100A4 inh HTS: 4; MLL AF4-AF9 inh: 4

How did C[C@H](CO)N1C[C@H](C)[C@H](CN(C)C(=O)Nc2ccc(F)cc2)Oc2ccc(NC(=O)CCC(F)(F)F)cc2C1=O do in these assays?
RAD52 inh: 11; CASP6 VEID inh: 2; RAD54 branch: -8; XiGFP reactiv: 1; S100A4 inh HTS: 0; MLL AF4-AF9 inh: -1

What do the screens show for `COc1ccc(S(=O)(=O)N(C)C[C@@H]2Oc3ccc(NC(=O)Nc4ccccc4)cc3CC(=O)N([C@@H](C)CO)C[C@H]2C)cc1`?
RAD52 inh: 7; CASP6 VEID inh: -1; RAD54 branch: 18; XiGFP reactiv: 2; S100A4 inh HTS: -24; MLL AF4-AF9 inh: 2
